Square brackets hold non-standard residues; d marks the D form. Peptide text beside a SMILES is read from it. pGlu = O=C1CC[C@@H](C(=O)O)N1
Tests used:
Rattus norvegicus [1] = species on record: Rattus norvegicus; assay: Tested in vitro for LH release from cultured rat pituitary cells, activity is expressed as pD2 value; type: functional, Pituitary gland cell
Method in brief: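 Cultured rat pituitary cells; LH release measured across agonist concentrations; pD2 = negative log of agonist concentration giving 50% of maximal LH release.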

[2] = Clearance in rat after iv dose (100 ug/kg); type: ADME, organism-based; details: in vivo, 0.1 mg/kg
Method in brief: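 Castrate male rats given 100 μg/kg iv bolus; blood sampled over 6 h with EDTA anticoagulant. Plasma levels by RIA with antibody recognizing C-terminal Leu-Arg-Pro-NHEt or Leu-Arg-Pro-GlyNH₂ (rabbit antisera C-402 with [125I-Tyr⁵]leuprolide tracer, or 5328W with [125I-Tyr⁵,DLys⁶]LHRH). AUC by trapezoidal rule; whole-body clearance = dose/AUC, mL/min per kg.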

Rattus norvegicus [3] = species on record: Rattus norvegicus; assay: Intestinal stability against rat jejunum sac, activity is expressed as T1/2; type: functional
Method in brief: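 Rat jejunal sac in vitro; T1/2 taken as time, in min, for lumenal compound concentration to fall by 50%.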

clearance [2] [mL/min/kg]	Structure (SMILES)	pD2 (Rattus norvegicus [1])	T1/2 (Rattus norvegicus [3]) [min]
19.5	CCNC(=O)[C@@H]1CCCN1C(=O)[C@H](CCCNC(=N)N)NC(=O)[C@H](CC(C)C)N(C)C(=O)[C@@H](Cc1c[nH]c2ccccc12)NC(=O)[C@H](Cc1ccc(O)cc1)NC(=O)[C@H](CO)NC(=O)[C@H](Cc1c[nH]c2ccccc12)NC(=O)[C@H](Cc1c[nH]cn1)NC(=O)[C@@H]1CCC(=O)N1 [LUTRELIN]	10.7	–
34.3	CCNC(=O)[C@@H]1CCCN1C(=O)[C@H](CCCNC(=N)N)NC(=O)[C@H](CC(C)C)NC(=O)[C@@H](Cc1c[nH]c2ccccc12)NC(=O)[C@H](Cc1ccc(O)cc1)NC(=O)[C@H](CO)NC(=O)[C@H](Cc1c[nH]c2ccccc12)NC(=O)[C@H](Cc1c[nH]cn1)NC(=O)[C@@H]1CCC(=O)N1 [DESLORELIN]	11.33	–
25.4	CCNC(=O)[C@@H]1CCCN1C(=O)[C@H](CCCN=C(N)N)NC(=O)[C@H](CC(C)C)NC(=O)[C@@H](CC(C)C)NC(=O)[C@H](Cc1ccc(O)cc1)NC(=O)[C@H](CO)NC(=O)[C@H](Cc1c[nH]c2ccccc12)NC(=O)[C@H](Cc1ccccc1)NC(=O)[C@@H]1CCC(=O)N1 ([pGlu]FWSY[dL]LRP-NHEt)	–	2.2
19.9	CCNC(=O)[C@@H]1CCCN1C(=O)[C@H](CCCN=C(N)N)NC(=O)[C@H](CC(C)C)NC(=O)[C@@H](Cc1c[nH]c2ccccc12)NC(=O)[C@H](Cc1ccc(O)cc1)NC(=O)[C@H](CO)N(C)C(=O)[C@H](Cc1c[nH]c2ccccc12)NC(=O)[C@H](Cc1cnc[nH]1)NC(=O)[C@@H]1CCC(=O)N1	–	–
4.32	CC(C)C[C@H](NC(=O)[C@@H](Cc1c[nH]c2ccccc12)NC(=O)[C@H](Cc1ccc(O)cc1)NC(=O)[C@H](CO)NC(=O)[C@H](Cc1c[nH]c2ccccc12)NC(=O)[C@H](Cc1c[nH]cn1)NC(=O)[C@@H]1CCC(=O)N1)C(=O)N[C@@H](CCCN=C(N)N)C(=O)N1CCC[C@H]1C(=O)N(C)CC(N)=O	10.05	–
11.1	CCNC(=O)[C@@H]1CCCN1C(=O)[C@H](CCCN=C(N)N)NC(=O)[C@H](CC(C)C)NC(=O)[C@@H](Cc1c[nH]c2ccccc12)NC(=O)[C@H](Cc1ccc(O)cc1)N(C)C(=O)[C@H](CO)NC(=O)[C@H](Cc1c[nH]c2ccccc12)NC(=O)[C@H](Cc1c[nH]cn1)NC(=O)[C@@H]1CCC(=O)N1	10.55	–

Further lines, the compound ahead of its results:

Structure (SMILES)	clearance [2] [mL/min/kg]	pD2 (Rattus norvegicus [1])	T1/2 (Rattus norvegicus [3]) [min]
CC(C)C[C@H](NC(=O)[C@@H](Cc1ccc2ccccc2c1)NC(=O)[C@H](Cc1ccc(O)cc1)NC(=O)[C@H](CO)NC(=O)[C@H](Cc1c[nH]c2ccccc12)NC(=O)[C@H](Cc1ccccc1)NC(=O)[C@@H]1CCC(=O)N1)C(=O)N[C@@H](CCCN=C(N)N)C(=O)N1CCC[C@H]1C(=O)NCC(N)=O	–	10.23	–
CC(C)C[C@H](NC(=O)[C@@H](Cc1ccc2ccccc2c1)NC(=O)[C@H](Cc1ccc(O)cc1)NC(=O)[C@H](CO)NC(=O)[C@H](Cc1c[nH]c2ccccc12)NC(=O)[C@H](Cc1c[nH]cn1)N(C)C(=O)[C@@H]1CCC(=O)N1)C(=O)N[C@@H](CCCN=C(N)N)C(=O)N1CCC[C@H]1C(=O)NCC(N)=O	4.13	8.18	–
CCNC(=O)[C@@H]1CCCN1C(=O)[C@H](CCCN=C(N)N)NC(=O)[C@H](CC(C)C)NC(=O)[C@@H](Cc1c[nH]c2ccccc12)NC(=O)[C@H](Cc1ccc(O)cc1)NC(=O)[C@H](CO)NC(=O)[C@H](Cc1cccc2ccccc12)N(C)C(=O)[C@H](Cc1c[nH]cn1)NC(=O)[C@@H]1CCC(=O)N1	15.1	8.35	–
CCNC(=O)[C@@H]1CCCN1C(=O)[C@H](CCCN=C(N)N)N(C)C(=O)[C@H](CC(C)C)NC(=O)[C@@H](Cc1c[nH]c2ccccc12)NC(=O)[C@H](Cc1ccc(O)cc1)NC(=O)[C@H](CO)NC(=O)[C@H](Cc1c[nH]c2ccccc12)NC(=O)[C@H](Cc1c[nH]cn1)NC(=O)[C@@H]1CCC(=O)N1	25	9.35	–
CC(C)C[C@H](NC(=O)[C@@H](Cc1ccc2ccccc2c1)NC(=O)[C@H](Cc1ccc(O)cc1)NC(=O)[C@H](CO)NC(=O)[C@H](Cc1c[nH]c2ccccc12)NC(=O)[C@H](Cc1c[nH]cn1)NC(=O)[C@@H]1CCC(=O)N1)C(=O)N[C@@H](CCCN=C(N)N)C(=O)N1CCC[C@H]1C(=O)N(C)CC(N)=O	3.55	11.87	–
CCNC(=O)[C@@H]1CCCN1C(=O)[C@H](CCCN=C(N)N)NC(=O)C(CC(C)C)NC(=O)C(CC(C)C)NC(=O)[C@H](Cc1ccc(O)cc1)NC(=O)[C@H](CO)NC(=O)[C@H](Cc1c[nH]c2ccccc12)NC(=O)[C@H](Cc1c[nH]cn1)N(C)C(=O)[C@@H]1CCC(=O)N1 (stereo in doubt) [listing 1 of 2 here]	–	–	48
CCNC(=O)[C@@H]1CCCN1C(=O)[C@H](CCCN=C(N)N)NC(=O)[C@H](CC(C)C)NC(=O)[C@@H](Cc1c[nH]c2ccccc12)NC(=O)[C@H](Cc1ccc(O)cc1)NC(=O)[C@H](CO)NC(=O)[C@H](Cc1cccc2ccccc12)NC(=O)[C@H](Cc1c[nH]cn1)NC(=O)[C@@H]1CCC(=O)N1	–	11.49	–
CC(C)C[C@H](NC(=O)[C@@H](Cc1ccc2ccccc2c1)NC(=O)[C@H](Cc1ccc(O)cc1)NC(=O)[C@H](CO)NC(=O)[C@H](Cc1cccc2ccccc12)NC(=O)[C@H](Cc1c[nH]cn1)NC(=O)[C@@H]1CCC(=O)N1)C(=O)N[C@@H](CCCN=C(N)N)C(=O)N1CCC[C@H]1C(=O)NCC(N)=O	–	11.55	–
CC(C)C[C@@H](C(=O)N[C@@H](CCCN=C(N)N)C(=O)N1CCC[C@H]1C(=O)NCC(N)=O)N(C)C(=O)[C@@H](Cc1ccc2ccccc2c1)NC(=O)[C@H](Cc1ccc(O)cc1)NC(=O)[C@H](CO)NC(=O)[C@H](Cc1c[nH]c2ccccc12)NC(=O)[C@H](Cc1c[nH]cn1)NC(=O)[C@@H]1CCC(=O)N1	–	12.35	–
CC(C)C[C@H](NC(=O)[C@@H](Cc1ccc2ccccc2c1)N(C)C(=O)[C@H](Cc1ccc(O)cc1)NC(=O)[C@H](CO)NC(=O)[C@H](Cc1c[nH]c2ccccc12)NC(=O)[C@H](Cc1c[nH]cn1)NC(=O)[C@@H]1CCC(=O)N1)C(=O)N[C@@H](CCCN=C(N)N)C(=O)N1CCC[C@H]1C(=O)NCC(N)=O	–	8.3	–
CCNC(=O)[C@@H]1CCCN1C(=O)[C@H](CCCN=C(N)N)NC(=O)[C@H](CC(C)C)NC(=O)[C@@H](Cc1c[nH]c2ccccc12)NC(=O)[C@H](Cc1ccc(O)cc1)NC(=O)[C@H](CO)N(C)C(=O)[C@H](Cc1c[nH]c2ccccc12)NC(=O)[C@H](Cc1c[nH]cn1)NC(=O)[C@@H]1CCC(=O)N1	–	–	39.1
CCNC(=O)[C@@H]1CCCN1C(=O)[C@H](CCCN=C(N)N)NC(=O)C(CC(C)C)NC(=O)C(CC(C)C)NC(=O)[C@H](Cc1ccc(O)cc1)NC(=O)[C@H](CO)NC(=O)[C@H](Cc1c[nH]c2ccccc12)NC(=O)[C@H](Cc1c[nH]cn1)N(C)C(=O)[C@@H]1CCC(=O)N1 (stereo in doubt) [listing 2 of 2 here]	–	8.22	–
CCNC(=O)[C@@H]1CCCN1C(=O)[C@H](CCCN=C(N)N)NC(=O)[C@H](CC(C)C)NC(=O)[C@@H](CC(C)C)NC(=O)[C@H](Cc1ccc(O)cc1)N(C)C(=O)[C@H](CO)NC(=O)[C@H](Cc1c[nH]c2ccccc12)NC(=O)[C@H](Cc1c[nH]cn1)NC(=O)[C@@H]1CCC(=O)N1	–	–	42
CC(C)C[C@H](NC(=O)[C@@H](Cc1ccc2ccccc2c1)NC(=O)[C@H](Cc1ccc(O)cc1)NC(=O)[C@H](CO)NC(=O)[C@H](Cc1cccc2ccccc12)N(C)C(=O)[C@H](Cc1c[nH]cn1)NC(=O)[C@@H]1CCC(=O)N1)C(=O)N[C@@H](CCCN=C(N)N)C(=O)N1CCC[C@H]1C(=O)NCC(N)=O	–	8.7	–
